# ChEMBL document CHEMBL3580532, “Deconins A-E: Cuparenic and Mevalonic or Propionic Acid Conjugates from the Basidiomycete Deconica sp. 471” (J Nat Prod, 2015)
# Active and inactive are the calls of the source. The rule behind the calls is not given here.
# How the values were obtained:
# Mucor hiemalis [1] = assay: Antimicrobial activity against Mucor hiemalis DSM2656 […] assessed as inhibition of microbial growth incubated for 24 to 48 hrs by serial dilution assay; assay type: functional
# Procedure, shortened: (§1)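 Yeasts and fungi were tested by serial dilution in MYC medium (1.0% phytone peptone, 1.0% glucose, 50 mM HEPES, pH 7.0). Compound from a 1 mg/mL MeOH stock was dried in row A, then inoculum at 1:100 in medium was added and diluted 1:1 down the plate (66.7 to 0.1 μg/mL). Incubation was 30 °C, 600 rpm shaking, 24−48 h. MIC is the lowest concentration with no visible growth.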
# Wickerhamomyces anomalus [2] = assay: Antimicrobial activity against Pichia anomala DSM6766 assessed as inhibition of microbial growth incubated for 24 to 48 hrs by serial dilution assay; assay type: functional, organism-based
# Procedure, shortened: (§2)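 Broth serial dilution in MYC medium (1.0% phytone peptone, 1.0% glucose, 50 mM HEPES, pH 7.0). Compound stock (1 mg/mL in MeOH) was dried in the first row, then the yeast was added as a 1:100 inoculum:medium mix. Twofold serial dilutions covered 66.7 to 0.1 μg/mL. Plates were shaken at 600 rpm, 30 °C, for 24–48 h. MIC was the lowest concentration with no visible growth. Blank wells served as negative controls.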
# Candida albicans [3] = assay: Antimicrobial activity against Candida albicans DSM1665 assessed as inhibition of microbial growth incubated for 24 to 48 hrs by serial dilution assay; assay type: functional, organism-based; procedure, shortened: as §2
# [4] = system: Schizosaccharomyces pombe; assay: Antimicrobial activity against Schizosaccharomyces pombe DSM70572 assessed as inhibition of microbial growth incubated for 24 to 48 hrs by serial dilution assay; assay type: functional, organism-based; procedure, shortened: as §2
# [5] = system: Schizosaccharomyces pombe; assay: Antimicrobial activity against Schizosaccharomyces pombe DSM70572 assessed as inhibition of microbial growth up to 67 ug/ml incubated for 24 to 48 hrs by serial dilution assay; assay type: functional, organism-based; procedure, shortened: as §1
# Micrococcus luteus [6] = assay: Antimicrobial activity against Micrococcus luteus DSM1790 assessed as inhibition of microbial growth up to 67 ug/ml incubated for 24 to 48 hrs by serial dilution assay; assay type: functional, organism-based
# Procedure, shortened: (§3)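 Broth microdilution in EBS medium (peptone, glucose, meat and yeast extract, 50 mM HEPES, pH 7.0). A 1 mg/mL MeOH stock was dried in the first row, then pathogen diluted 1:100 in medium was added and serially diluted 1:1 (66.7 to 0.1 μg/mL tested). Plates were shaken at 600 rpm, 30 °C, for 24−48 h. MIC is the lowest concentration preventing visible growth; blank wells served as negative control.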
# [7] = system: Chromobacterium violaceum; assay: Antimicrobial activity against Chromobacterium violaceum DSM30191 assessed as inhibition of microbial growth up to 67 ug/ml incubated for 24 to 48 hrs by serial dilution assay; assay type: functional, organism-based; procedure, shortened: as §3
# Candida albicans [8] = assay: Antimicrobial activity against Candida albicans DSM1665 assessed as inhibition of microbial growth up to 67 ug/ml incubated for 24 to 48 hrs by serial dilution assay; assay type: functional, organism-based; procedure, shortened: as §1
# L929 = assay: Cytotoxicity against mouse L929 cells incubated for 5 days by MTT assay; assay type: cell-based; conditions: L929, 120 h
# Procedure, shortened: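 L929 mouse fibroblasts were grown in EBM-2 with 10% FBS at 37 °C under 10% CO₂. Serial dilutions from a 1 mg/mL MeOH stock were added to cell suspension (50 000/mL) and incubated 5 days. Read-out was MTT with absorbance at 590 nm. IC₅₀ (50% growth inhibition versus control) was taken from dose−response curves; methanol was the negative control.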
# Escherichia coli [9] = assay: Antimicrobial activity against Escherichia coli DSM1116 assessed as inhibition of microbial growth up to 67 ug/ml incubated for 24 to 48 hrs by serial dilution assay; assay type: functional, organism-based; procedure, shortened: as §3
# Pseudomonas aeruginosa [10] = assay: Antimicrobial activity against Pseudomonas aeruginosa DSM50071 assessed as inhibition of microbial growth up to 67 ug/ml incubated for 24 to 48 hrs by serial dilution assay; assay type: functional, organism-based; procedure, shortened: as §3
# Bacillus subtilis [11] = assay: Antimicrobial activity against Bacillus subtilis DSM10 assessed as inhibition of microbial growth up to 67 ug/ml incubated for 24 to 48 hrs by serial dilution assay; assay type: functional, organism-based; procedure, shortened: as §3
# Staphylococcus aureus [12] = assay: Antimicrobial activity against Staphylococcus aureus DSM346 assessed as inhibition of microbial growth incubated for 24 to 48 hrs by serial dilution assay; assay type: functional; procedure, shortened: as §3
# Wickerhamomyces anomalus [13] = assay: Antimicrobial activity against Pichia anomala DSM6766 assessed as inhibition of microbial growth up to 67 ug/ml incubated for 24 to 48 hrs by serial dilution assay; assay type: functional, organism-based; procedure, shortened: as §1
# Mucor hiemalis [14] = assay: Antimicrobial activity against Mucor hiemalis DSM2656 […] assessed as inhibition of microbial growth up to 67 ug/ml incubated for 24 to 48 hrs by serial dilution assay; assay type: functional, organism-based; procedure, shortened: as §1
# Staphylococcus aureus [15] = assay: Antimicrobial activity against Staphylococcus aureus DSM346 assessed as inhibition of microbial growth up to 67 ug/ml incubated for 24 to 48 hrs by serial dilution assay; assay type: functional, organism-based; procedure, shortened: as §3
# Bacillus subtilis [16] = assay: Antimicrobial activity against Bacillus subtilis DSM10 assessed as inhibition of microbial growth incubated for 24 to 48 hrs by serial dilution assay; assay type: functional; procedure, shortened: as §3
# Pseudomonas aeruginosa [17] = assay: Antimicrobial activity against Pseudomonas aeruginosa DSM50071 assessed as inhibition of microbial growth incubated for 24 to 48 hrs by serial dilution assay; assay type: functional, organism-based
# Procedure, shortened: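 Broth serial dilution in EBS medium (0.5% peptone, 0.5% glucose, 0.1% meat extract, 0.1% yeast extract, 50 mM HEPES, pH 7.0). Compound stock (1 mg/mL in MeOH) was dried in the first row, then the bacterium was added as a 1:100 inoculum:medium mix. Twofold dilutions covered 66.7 to 0.1 μg/mL. Plates were shaken at 600 rpm, 30 °C, for 24–48 h. MIC was the lowest concentration with no visible growth.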
# Escherichia coli [18] = assay: Antimicrobial activity against Escherichia coli DSM1116 assessed as inhibition of microbial growth incubated for 24 to 48 hrs by serial dilution assay; assay type: functional; procedure, shortened: as §3
# [19] = system: Chromobacterium violaceum; assay: Antimicrobial activity against Chromobacterium violaceum DSM30191 assessed as inhibition of microbial growth incubated for 24 to 48 hrs by serial dilution assay; assay type: functional; procedure, shortened: as §3
# Micrococcus luteus [20] = assay: Antimicrobial activity against Micrococcus luteus DSM1790 assessed as inhibition of microbial growth incubated for 24 to 48 hrs by serial dilution assay; assay type: functional; procedure, shortened: as §3
Compound,MIC (Mucor hiemalis [1]),inhibition [5],inhibition (Micrococcus luteus [6]),inhibition [7],inhibition (Candida albicans [8]),IC50 (L929),inhibition (Escherichia coli [9]),inhibition (Pseudomonas aeruginosa [10]),inhibition (Bacillus subtilis [11]),MIC (Staphylococcus aureus [12]),inhibition (Wickerhamomyces anomalus [13]),inhibition (Mucor hiemalis [14]),inhibition (Staphylococcus aureus [15]),other results
NYSTATIN,67 µg/mL,–,–,–,–,–,–,–,–,–,–,–,–,MIC (Wickerhamomyces anomalus [2]): 33.3 µg/mL; MIC (Candida albicans [3]): 67 µg/mL; MIC [4]: 33.3 µg/mL
CC1(C)CC[C@@H](O)[C@]1(C)c1ccc(C(=O)OCC[C@@](C)(O)CC(=O)O)cc1,–,inactive,inactive,inactive,inactive,2.8 µg/mL,inactive,inactive,inactive,67 µg/mL,inactive,inactive,–,–
CC(O)(COC(=O)c1ccc([C@@]2(C)C[C@H](O)CC2(C)C)cc1)C(=O)O (some centres not stated),–,inactive,inactive,inactive,inactive,> 10 µg/mL,inactive,inactive,inactive,67 µg/mL,inactive,inactive,–,–
CC1(C)[C@@H](O)C(=O)C[C@]1(C)c1ccc(C(=O)O)cc1,–,inactive,inactive,inactive,inactive,> 10 µg/mL,inactive,inactive,inactive,–,inactive,inactive,inactive,–
CC1(C)CC(=O)C[C@]1(C)c1ccc(C(=O)OCC[C@@](C)(O)CC(=O)O)cc1,–,inactive,inactive,inactive,inactive,> 10 µg/mL,inactive,inactive,inactive,–,inactive,inactive,inactive,–
CC1(C)CCC[C@]1(C)c1ccc(C(=O)OCC[C@@](C)(O)CC(=O)O)cc1,67 µg/mL,inactive,inactive,inactive,inactive,> 10 µg/mL,inactive,inactive,–,67 µg/mL,inactive,–,–,MIC (Bacillus subtilis [16]): 67 µg/mL
GENTAMICIN,–,–,–,–,–,–,–,–,–,–,–,–,–,MIC (Pseudomonas aeruginosa [17]): 42 µg/mL
CN(C)[C@@H]1C(O)=C(C(N)=O)C(=O)[C@@]2(O)C(O)=C3C(=O)c4c(O)cccc4[C@@](C)(O)[C@H]3[C@H](O)[C@@H]12.Cl [OXYTETRACYCLINE HYDROCHLORIDE],–,–,–,–,–,–,–,–,–,0.21 µg/mL,–,–,–,MIC (Escherichia coli [18]): 0.83 µg/mL; MIC [19]: 0.83 µg/mL; MIC (Bacillus subtilis [16]): 0.83 µg/mL; MIC (Micrococcus luteus [20]): 0.42 µg/mL
CC1(C)CCC[C@]1(C)c1ccc(C(=O)O)cc1,67 µg/mL,inactive,inactive,inactive,inactive,> 10 µg/mL,inactive,inactive,inactive,–,inactive,–,inactive,–
CC1(C)CC(=O)C[C@]1(C)C1=CC=C(C(=O)OCC[C@@](C)(O)CC(=O)O)CC1,–,inactive,inactive,inactive,inactive,> 10 µg/mL,inactive,inactive,inactive,–,inactive,inactive,inactive,–
